Results published in ChEMBL document CHEMBL1123920, “Leukotriene D4 antagonists and 5-lipoxygenase inhibitors. Synthesis of benzoheterocyclic [(methoxyphenyl)amino]oxoalkanoic acid esters” (J Med Chem, 1987).

Assays:
[1] = biological target: T1, Polyunsaturated fatty acid 5-lipoxygenase (Rattus norvegicus) (UniProt P12527); experiment: Ability to inhibit Lipoxygenase in vitro was determined; NA is <50% inhibition at 100 uM
T1 sequence (whole entry): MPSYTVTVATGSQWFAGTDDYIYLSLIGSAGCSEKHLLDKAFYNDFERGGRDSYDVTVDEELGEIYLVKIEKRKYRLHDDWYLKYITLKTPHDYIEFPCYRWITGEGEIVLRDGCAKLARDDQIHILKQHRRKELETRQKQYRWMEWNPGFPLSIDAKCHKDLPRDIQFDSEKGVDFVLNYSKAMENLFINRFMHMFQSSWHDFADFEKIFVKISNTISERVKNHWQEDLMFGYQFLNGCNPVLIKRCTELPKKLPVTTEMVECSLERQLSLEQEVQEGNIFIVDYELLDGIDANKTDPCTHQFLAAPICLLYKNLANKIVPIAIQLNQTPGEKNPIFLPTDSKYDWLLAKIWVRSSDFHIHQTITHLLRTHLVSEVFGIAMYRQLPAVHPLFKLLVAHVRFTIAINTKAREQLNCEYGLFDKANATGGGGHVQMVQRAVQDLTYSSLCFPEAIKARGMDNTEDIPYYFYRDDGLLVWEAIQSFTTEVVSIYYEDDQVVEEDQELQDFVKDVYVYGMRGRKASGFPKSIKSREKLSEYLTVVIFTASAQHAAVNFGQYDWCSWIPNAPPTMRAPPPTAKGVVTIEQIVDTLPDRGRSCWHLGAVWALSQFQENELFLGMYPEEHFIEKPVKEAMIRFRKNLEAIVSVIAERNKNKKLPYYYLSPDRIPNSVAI
Summary of the method: (§1)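 Source is rat polymorphonuclear leukocyte (PMN) 5-lipoxygenase. IC50 values come from nonlinear regression analysis, significant at p < 0.05.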

[2] = biological target: T2, Polyunsaturated fatty acid 5-lipoxygenase (Rattus norvegicus, UniProt P12527); experiment: (§2) Ability to inhibit Lipoxygenase in vitro was determined; summary of the method: as §1
T2 sequence (P12527 whole entry): T1 sequence (whole entry)

Cavia porcellus = experiment: Ability to inhibit the Ovalbumin induced bronchospasm in guinea pig was determined in vivo at a dose of 50 mg/kg id; type: functional; conditions: route intraduodenal
Summary of the method: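 Guinea pigs were challenged with LTD4 or ovalbumin to induce bronchospasm, and test agent was given intraduodenally. Read-out is percent inhibition of bronchospasm. Significance uses a two-tailed Student's t test (p < 0.05). N is the number of treated animals.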

[3] = biological target: T2, Polyunsaturated fatty acid 5-lipoxygenase; experiment: as §2; remark: listed apart in the source
Rattus norvegicus [4] = species on record: Rattus norvegicus; experiment: Tested for metabolic activation counted as mean number of revertants in three plates per treatment at 0.02 mg per plate, with activation provided by S-9 rat liver homogenates in Ames test; type: functional, organism-based
Rattus norvegicus [5] = species on record: Rattus norvegicus; experiment: Tested for metabolic activation counted as mean number of revertants in strains TA98, TA100, TA1535, and TA1538, three plates per treatment at 0.6 mg per plate, with activation provided by S-9 rat liver in Ames test; type: functional
Rattus norvegicus [6] = species on record: Rattus norvegicus; experiment: Tested for metabolic activation counted as mean number of revertants in strains TA98, TA100, TA1535, and TA1538, three plates per treatment at 0.2 mg per plate, without activation in the absence of S-9 rat liver homogenates in Ames test; type: functional, organism-based
Rattus norvegicus [7] = species on record: Rattus norvegicus; experiment: Tested for metabolic activation counted as mean number of revertants in strains TA98, TA100, TA1535, and TA1538, three plates per treatment at 0.02 mg per plate, without activation in the absence of S-9 rat liver homogenates in Ames test; type: functional, organism-based
Rattus norvegicus [8] = species on record: Rattus norvegicus; experiment: Tested for metabolic activation counted as mean number of revertants in strains TA98, TA100, TA1535, and TA1538, three plates per treatment at 2.0 mg per plate, with activation provided by S-9 rat liver homogenates in Ames test; type: functional, organism-based
Rattus norvegicus [9] = species on record: Rattus norvegicus; experiment: Tested for metabolic activation counted as mean number of revertants in strains TA98, TA100, TA1535, and TA1538, three plates per treatment at 0.2 mg per plate, with activation provided by S-9 rat liver in Ames test; type: functional
Rattus norvegicus [10] = species on record: Rattus norvegicus; experiment: Tested for metabolic activation counted as mean number of revertants in strains TA98, TA100, TA1535, and TA1538, three plates per treatment at 2.0 mg per plate, without activation in the absence of S-9 rat liver homogenates in Ames test; type: functional, organism-based
Rattus norvegicus [11] = species on record: Rattus norvegicus; experiment: Tested for metabolic activation counted as mean number of revertants in three plates per treatment at 0.06 mg per plate, with activation provided by S-9 rat liver homogenates in Ames test; type: functional, organism-based
Rattus norvegicus [12] = species on record: Rattus norvegicus; experiment: Tested for metabolic activation counted as mean number of revertants in strains TA98, TA100, TA1535, and TA1538, three plates per treatment at 0.06 mg per plate, without activation in the absence of S-9 rat liver homogenates in Ames test; type: functional, organism-based
Rattus norvegicus [13] = species on record: Rattus norvegicus; experiment: Tested for metabolic activation counted as mean number of revertants in strains TA98, TA100, TA1535, and TA1538, three plates per treatment at 0.6 mg per plate, without activation in the absence of S-9 rat liver homogenates in Ames test; type: functional, organism-based
Rattus norvegicus [14] = species on record: Rattus norvegicus; experiment: Tested for metabolic activation counted as mean number of revertants in strains TA98, TA100, TA1535, and TA1538, three plates per treatment at 0.15 mg per plate, with activation provided by S-9 rat liver homogenates in Ames test; type: functional, organism-based
Rattus norvegicus [15] = species on record: Rattus norvegicus; experiment: Tested for metabolic activation counted as mean number of revertants in strains TA98, TA100, TA1535, and TA1538, three plates per treatment at 0.05 mg per plate, without activation in the absence of S-9 rat liver homogenates in Ames test; type: functional, organism-based
Rattus norvegicus [16] = species on record: Rattus norvegicus; experiment: Tested for metabolic activation counted as mean number of revertants in strains TA98, TA100, TA1535, and TA1538, three plates per treatment at 5.0 mg per plate, without activation in the absence of S-9 rat liver homogenates in Ames test; type: functional, organism-based
Rattus norvegicus [17] = species on record: Rattus norvegicus; experiment: Tested for metabolic activation counted as mean number of revertants in strains TA98, TA100, TA1535, and TA1538, three plates per treatment at 1.5 mg per plate, without activation in the absence of S-9 rat liver homogenates in Ames test; type: functional, organism-based
Rattus norvegicus [18] = species on record: Rattus norvegicus; experiment: Tested for metabolic activation counted as mean number of revertants in strains TA98, TA100, TA1535, and TA1538, three plates per treatment at 0.05 mg per plate, with activation provided by S-9 rat liver homogenates in Ames test; type: functional, organism-based
Rattus norvegicus [19] = species on record: Rattus norvegicus; experiment: Tested for metabolic activation counted as mean number of revertants in strains TA98, TA100, TA1535, and TA1538, three plates per treatment at 1.5 mg per plate, with activation provided by S-9 rat liver homogenates in Ames test; type: functional, organism-based
Rattus norvegicus [20] = species on record: Rattus norvegicus; experiment: Tested for metabolic activation counted as mean number of revertants in strains TA98, TA100, TA1535, and TA1538, three plates per treatment at 5.0 mg per plate, with activation provided by S-9 rat liver homogenates in Ames test; type: functional, organism-based
Rattus norvegicus [21] = species on record: Rattus norvegicus; experiment: Tested for metabolic activation counted as mean number of revertants in strains TA98, TA100, TA1535, and TA1538, three plates per treatment at 0.5 mg per plate, with activation provided by S-9 rat liver homogenates in Ames test; type: functional, organism-based
Rattus norvegicus [22] = species on record: Rattus norvegicus; experiment: Tested for metabolic activation counted as mean number of revertants in strains TA98, TA100, TA1535, and TA1538, three plates per treatment at 0.15 mg per plate, without activation in the absence of S-9 rat liver homogenates in Ames test; type: functional, organism-based
[23] = biological target: T1, Polyunsaturated fatty acid 5-lipoxygenase (Rattus norvegicus); experiment: Ability to inhibit the rat Lipoxygenase in vitro was determined; NA is <50% inhibition at 100 uM; summary of the method: as §1

COC(=O)CCC(=O)Nc1cccc(OCc2ccccn2)c1
inhibition [1]: < 50%

COC(=O)CCC(=O)Nc1cccc(OCc2nc3ccccc3n2C)c1
IC50 [2]: 7.2 µM | inhibition in vivo at 50 mg/kg (Cavia porcellus): 60%

COC(=O)CCC(=O)Nc1cccc(OCC(=O)Nc2ccccc2)c1
inhibition in vivo at 50 mg/kg (Cavia porcellus): 7% | inhibition [1]: < 50%

COC(=O)CC(=O)Nc1cccc(OCc2nc3ccccc3s2)c1
IC50 [2]: 17 µM | inhibition in vivo at 50 mg/kg (Cavia porcellus): 58%

O=C1CCC(=O)N1c1cccc(OCc2nc3ccccc3s2)c1
inhibition in vivo at 50 mg/kg (Cavia porcellus): 18% | inhibition [1]: < 50%

CCCc1c(OCCCCc2nnn[nH]2)ccc(C(C)=O)c1O [TOMELUKAST]
inhibition in vivo at 50 mg/kg (Cavia porcellus): 79.7% | IC50 [3]: 18.9 µM

CCCCCC(O)c1cccc(OCc2ccc3ccccc3n2)c1 (configuration not stated) [REV-5901]
inhibition in vivo at 50 mg/kg (Cavia porcellus): 60.2%

COC(=O)C1CC(=O)N(c2cccc(OCc3ccc4ccccc4n3)c2)C1 (configuration not stated)
Mean no. of revertants (Rattus norvegicus [4]): 12 | Mean no. of revertants (Rattus norvegicus [5]): 15 | Mean no. of revertants (Rattus norvegicus [6]): 16 | inhibition in vivo at 50 mg/kg (Cavia porcellus): 29% | Mean no. of revertants (Rattus norvegicus [7]): 10 | Mean no. of revertants (Rattus norvegicus [8]): 84 | Mean no. of revertants (Rattus norvegicus [9]): 10 | Mean no. of revertants (Rattus norvegicus [10]): 475 | Mean no. of revertants (Rattus norvegicus [11]): 10 | IC50 [3]: 19.1 µM | Mean no. of revertants (Rattus norvegicus [12]): 13 | Mean no. of revertants (Rattus norvegicus [13]): 421

COC(=O)CCC(=O)Nc1cccc(OCc2ccc3ccccc3n2)c1
Mean no. of revertants (Rattus norvegicus [14]): 15 | Mean no. of revertants (Rattus norvegicus [15]): 24 | Mean no. of revertants (Rattus norvegicus [16]): 2260 | Mean no. of revertants (Rattus norvegicus [17]): 2930 | inhibition in vivo at 50 mg/kg (Cavia porcellus): 43% | Mean no. of revertants (Rattus norvegicus [18]): 15 | Mean no. of revertants (Rattus norvegicus [19]): 2770 | Mean no. of revertants (Rattus norvegicus [20]): 2880 | Mean no. of revertants (Rattus norvegicus [21]): 566 | Mean no. of revertants (Rattus norvegicus [22]): 25

Cn1c(COc2cccc(N3C(=O)CCC3=O)c2)nc2ccccc21
inhibition [1]: < 50%

Cn1c(COc2cccc(NC(=O)CCC(=O)O)c2)nc2ccccc21
inhibition [23]: < 50%

O=C(O)CCC(=O)Nc1cccc(OCc2nc3ccccc3s2)c1
inhibition [1]: < 50%
